Measurements as given in ChEMBL document CHEMBL4673248, “Discovery and Characterization of BAY 1214784, an Orally Available Spiroindoline Derivative Acting as a Potent and Selective Antagonist of the Human Gonadotropin-Releasing Hormone Receptor as Proven in a First-In-Human Study in Postmenopausal Women” (J Med Chem, 2020).

Tests used:
[1] = target: T1, Gonadotropin-releasing hormone receptor (Homo sapiens, UniProt P30968); test: Antagonist activity at human GnRH receptor expressed in CHO-K1 cells assessed as inhibition of LHRH-induced response preincubated for 20 mins followed by LHRH addition and measured after 60 mins by TR-FRET assay; format: cell-based
T1 sequence (P30968 whole entry): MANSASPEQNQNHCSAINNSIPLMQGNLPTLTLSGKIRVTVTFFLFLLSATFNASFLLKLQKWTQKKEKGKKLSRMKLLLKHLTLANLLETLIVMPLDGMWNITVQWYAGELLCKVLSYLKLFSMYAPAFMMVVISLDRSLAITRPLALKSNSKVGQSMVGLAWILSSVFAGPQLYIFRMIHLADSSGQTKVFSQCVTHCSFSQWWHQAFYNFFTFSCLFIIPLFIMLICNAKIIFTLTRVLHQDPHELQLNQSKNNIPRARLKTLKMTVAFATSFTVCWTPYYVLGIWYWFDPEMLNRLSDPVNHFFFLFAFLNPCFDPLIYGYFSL

[2] = target: T1, Gonadotropin-releasing hormone receptor; test: Antagonist activity at human GnRH receptor expressed in CHO-K1 cells assessed as inhibition of buserelin-induced response preincubated for 20 mins followed by buserelin addition and measured after 60 mins by TR-FRET assay; format: cell-based
[3] = target: T2, Gonadotropin-releasing hormone receptor (Rattus norvegicus, UniProt P30969); test: Antagonist activity at rat GnRH receptor expressed in CHO-K1 cells assessed as inhibition of LHRH-induced response preincubated for 20 mins followed by LHRH addition and measured after 60 mins by TR-FRET assay; format: cell-based
T2 sequence (P30969 whole entry): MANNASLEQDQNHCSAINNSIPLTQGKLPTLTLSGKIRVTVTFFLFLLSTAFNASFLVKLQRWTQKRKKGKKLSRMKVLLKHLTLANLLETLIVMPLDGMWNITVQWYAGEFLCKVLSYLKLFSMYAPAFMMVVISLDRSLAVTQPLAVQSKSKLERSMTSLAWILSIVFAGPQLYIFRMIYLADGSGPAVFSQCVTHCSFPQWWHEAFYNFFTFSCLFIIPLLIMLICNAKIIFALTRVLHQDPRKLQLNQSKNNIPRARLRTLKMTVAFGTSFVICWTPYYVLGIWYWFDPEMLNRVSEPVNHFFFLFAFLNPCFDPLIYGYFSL
Summary of the method: (§1)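 Frozen rat-receptor cells: thawed, seeded overnight in serum-containing Ham's F12, Accutase-harvested, resuspended in serum-free medium with IP1-d2, 1 h at 37 °C. 1.0 × 10^4 cells/well, 20 min compound preincubation at rt, then 1× EC80 LHRH or buserelin in HEPES stimulation buffer pH 7.4 for 60 min at 37 °C. Tb-anti-IP1 lysis (1:38), HTRF read 60 min later.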

[4] = target: T2, Gonadotropin-releasing hormone receptor; test: Antagonist activity at rat GnRH receptor expressed in CHO-K1 cells assessed as inhibition of buserelin-induced response preincubated for 20 mins followed by buserelin addition and measured after 60 mins by TR-FRET assay; format: cell-based; summary of the method: as §1
[5] = Lipophilicity, log D of the compound in pH 7.5 MeCN/H2O solution by reversed-phase HPLC analysis; format: physicochemical
Summary of the method: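 Indirect reversed-phase HPLC at pH 7.5, calibrated with n-alkan-2-ones C3–C16. Compounds applied as 0.67 mM DMSO stocks in MeCN/H2O (1:1).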

[6] = Oral bioavailability in Wistar rat at 2 mg/kg by LC-MS/MS analysis; format: ADME, organism-based; conditions: in vivo
[7] = Intrinsic clearance in Han Wistar rat hepatocytes at 1 uM measured up to 90 mins by LC/MS/MS analysis; format: ADME, cell-based, Hepatocyte; conditions: for CLint scaled at 1 µM: Han Wistar, read-out: CLH (converted)
[8] = Clearance in Wistar rat at 0.5 mg/kg, iv by LC-MS/MS analysis; format: ADME, organism-based; conditions: in vivo

Compound	IC50 [1]	IC50 [2]	other results
O=C(Nc1ccc2c(c1)C1(CCS(=O)(=O)CC1)C(C1CC1)N2S(=O)(=O)c1ccc(F)cc1)c1cccnc1 (stereo unspecified)	20 nM	45 nM	–
O=C(Nc1ccc2c(c1)C1(CCC(O)(C(F)(F)F)CC1)C(C1CC1)N2S(=O)(=O)c1ccc(F)cc1)c1cccnc1 (stereo unspecified)	78 nM	228 nM	–
O=C(Nc1ccc2c(c1)C1(CC[S+]([O-])CC1)C(C1CC1)N2S(=O)(=O)c1ccc(F)cc1)c1cccnc1 (stereo unspecified)	18 nM	36 nM	–
CC(=O)N1CCC2(CC1)CN(S(=O)(=O)c1ccc(F)cc1)c1ccc(C(=O)NCc3ccccc3Cl)cc12	420 nM	1770 nM	–
O=C(Nc1ccc2c(c1)C1(CCC(O)CC1)C(C1CC1)N2S(=O)(=O)c1ccc(F)cc1)c1cccnc1 (stereo unspecified)	26 nM	61 nM	–
CC(=O)N1CCC2(CC1)c1cc(C(=O)NCc3ccccc3Cl)ccc1N(S(=O)(=O)c1ccccc1)C2C (racemic)	53 nM	131 nM	–
COc1ccc(S(=O)(=O)N2c3ccc(C(=O)NCc4ccccc4Cl)cc3C(C)(C)C2C)cc1 (racemic)	365 nM	6620 nM	IC50 [3]: 1420 nM; IC50 [4]: 4870 nM
C=CCC1N(S(=O)(=O)c2ccc(F)cc2)c2ccc(C(=O)NCc3ccccc3Cl)cc2C12CCN(C(C)=O)CC2 (racemic)	10 nM	22 nM	–
O=C(Nc1ccc2c(c1)C1(CCSCC1)C(C1CC1)N2S(=O)(=O)c1ccc(F)cc1)c1cccnc1 (racemic)	48 nM	132 nM	–
CC(=O)N1CCC2(CC1)c1cc(C(=O)NCc3ccc(F)cc3Cl)ccc1N(S(=O)(=O)c1ccc(F)cc1)C2C1CC1 (racemic)	38 nM	77 nM	–
O=C(NCc1ccc(C(F)(F)F)cn1)c1ccc2c(c1)C1(CCS(=O)(=O)CC1)C(C1CC1)N2S(=O)(=O)c1ccc(F)cc1 (racemic)	159 nM	415 nM	–
CC(=O)N1CCC2(CC1)c1cc(NC(=O)c3cccc(F)c3)ccc1N(S(=O)(=O)c1ccc(F)cc1)C2C1CC1 (racemic)	10 nM	18 nM	–
CC(=O)N1CCC2(CC1)c1cc(C(=O)NCc3ccccc3Cl)ccc1N(C(=O)c1ccc(F)cc1)C2C (racemic)	18000 nM	> 20000 nM	–
O=C(NCc1ncc(F)cc1Cl)c1ccc2c(c1)C1(CCS(=O)(=O)CC1)C(C1CC1)N2S(=O)(=O)c1ccc(F)cc1 (racemic)	65 nM	144 nM	–
CC(=O)N1CCC2(CC1)c1cc(C(=O)NCc3ccccc3Cl)ccc1N(Cc1ccc(F)cc1)C2C (racemic)	12800 nM	18200 nM	–
CC(=O)N1CCC2(CC1)c1cc(C(=O)NCc3ccccc3Cl)ccc1N(S(=O)(=O)c1ccc(C(F)(F)F)cc1)C2C (racemic)	> 20000 nM	13800 nM	–
CC(=O)N1CCC2(CC1)c1cc(C(=O)NCc3ccccc3Cl)ccc1N(S(C)(=O)=O)C2C (racemic)	10100 nM	18100 nM	–
O=C(NCc1ncccc1Cl)c1ccc2c(c1)C1(CCS(=O)(=O)CC1)C(C1CC1)N2S(=O)(=O)c1ccc(F)cc1 (racemic)	90 nM	222 nM	–
CC(=O)N1CCC2(CC1)c1cc(C(=O)NC3(c4ccc(Cl)cc4)CC3)ccc1N(S(=O)(=O)c1ccc(F)cc1)C2C1CC1 (racemic)	56 nM	92 nM	–
CC(=O)N1CCC2(CC1)c1cc(C(=O)NCc3ccccc3Cl)ccc1N(S(=O)(=O)c1ccc(F)cc1)C2C1CC1 (racemic)	24 nM	47 nM	–
CC(=O)N1CCC2(CC1)c1cc(NC(=O)c3cccnc3)ccc1N(S(=O)(=O)c1ccc(F)cc1)C2C1CC1 (racemic)	34 nM	68 nM	–

Compound	IC50 [1]	IC50 [2]	other results
CC(=O)N1CCC2(CC1)c1cc(C(=O)NCc3ccccc3Cl)ccc1N(S(=O)(=O)c1ccc(F)cc1)C2C (racemic)	87 nM	90 nM	chromatographic logD [5]: 3.25
O=C(NCc1ncc(C(F)(F)F)cc1Cl)c1ccc2c(c1)C1(CCS(=O)(=O)CC1)C(C1CC1)N2S(=O)(=O)c1ccc(F)cc1 (racemic)	20 nM	44 nM	–
CC(=O)N1CCC2(CC1)c1cc(C(=O)NCc3ccccc3)ccc1N(S(=O)(=O)c1ccc(F)cc1)C2C1CC1 (racemic)	208 nM	553 nM	–
CC1N(S(=O)(=O)c2ccccc2)c2ccc(C(=O)NCc3ccccc3Cl)cc2C1(C)C (racemic)	3060 nM	1410 nM	IC50 [4]: 4840 nM
O=C(NCc1ccccn1)c1ccc2c(c1)C1(CCS(=O)(=O)CC1)C(C1CC1)N2S(=O)(=O)c1ccc(F)cc1 (racemic)	245 nM	921 nM	–
CC1N(S(=O)(=O)c2ccc(F)cc2)c2ccc(NC(=O)c3cccnc3)cc2C12CCOCC2 (racemic)	53 nM	140 nM	–
CC(=O)N1CCC2(CC1)c1cc(C(=O)NC3(c4ccccc4Cl)CC3)ccc1N(S(=O)(=O)c1ccc(F)cc1)C2C1CC1 (racemic)	162 nM	1050 nM	–
CC(=O)N1CCC2(CC1)c1cc(C(=O)NCc3ccccc3Cl)ccc1N(S(=O)(=O)c1ccc(F)cc1)C2CCO (racemic)	584 nM	1150 nM	–
CC(=O)N1CCC2(CC1)c1cc(C(=O)NCc3ccccc3Cl)ccc1N(S(=O)(=O)c1cccnc1)C2C (racemic)	139 nM	269 nM	–
O=C(NCc1ncc(C(F)(F)F)cc1F)c1ccc2c(c1)C1(CCS(=O)(=O)CC1)C(C1CC1)N2S(=O)(=O)c1ccc(F)cc1 (racemic)	84 nM	246 nM	–
CC(=O)N1CCC2(CC1)c1cc(C(=O)NCc3ncccc3Cl)ccc1N(S(=O)(=O)c1ccc(F)cc1)C2C (single isomer, unassigned)	53.5 nM	35 nM	bioavailability [6]: 18%; CLint scaled at 1 µM [7]: 11.7 mL/min/kg; clearance ([8]; Wistar): 28.3 mL/min/kg
O=C(NCc1ncc(C(F)(F)F)cc1Cl)c1ccc2c(c1)C1(CCS(=O)(=O)CC1)C(C1CC1)N2S(=O)(=O)c1ccc(F)cc1 (stereo in doubt)	–	2430 nM	–
COc1ccc(S(=O)(=O)N2c3ccc(C(=O)NCc4ccccc4Cl)cc3C(C)(C)C2C)cc1 (stereo in doubt; 1a)	570 nM	1500 nM	IC50 [3]: 730 nM; chromatographic logD [5]: 3.8; CLint scaled at 1 µM [7]: 51.7 mL/min/kg; IC50 [4]: 1100 nM
COc1ccc(S(=O)(=O)N2c3ccc(C(=O)NCc4ccccc4Cl)cc3C(C)(C)C2C)cc1 (stereo in doubt; form 1)	568 nM	1530 nM	IC50 [3]: 726 nM; IC50 [4]: 1110 nM
COc1ccc(S(=O)(=O)N2c3ccc(C(=O)NCc4ccccc4Cl)cc3C3(CCN(C(C)=O)CC3)C2C)cc1 (stereo in doubt; form 1)	≥ 20000 nM	≥ 20000 nM	IC50 [3]: ≥ 20000 nM
N=S1(=O)CCC2(CC1)c1cc(NC(=O)c3cccnc3)ccc1N(S(=O)(=O)c1ccc(F)cc1)C2C1CC1 (stereo in doubt; form 1)	32 nM	58.5 nM	–
CC(=O)N1CCC2(CC1)c1cc(C(=O)NCc3ccccc3Cl)ccc1N(S(=O)(=O)c1ccc(F)cc1)C2C (stereo in doubt; form 1)	> 20000 nM	> 20000 nM	–
COc1ccc(S(=O)(=O)N2c3ccc(C(=O)NCc4ccccc4Cl)cc3C(C)(C)C2C)cc1 (stereo in doubt; form 2)	≥ 20000 nM	≥ 20000 nM	IC50 [3]: ≥ 20000 nM; IC50 [4]: ≥ 20000 nM
N=S1(=O)CCC2(CC1)c1cc(NC(=O)c3cccnc3)ccc1N(S(=O)(=O)c1ccc(F)cc1)C2C1CC1 (stereo in doubt; form 2)	13 nM	26 nM	–
CC(=O)N1CCC2(CC1)c1cc(C(=O)NCc3ccccc3Cl)ccc1N(S(=O)(=O)c1ccc(F)cc1)C2C (stereo in doubt; form 2)	21 nM	–	–
COc1ccc(S(=O)(=O)N2c3ccc(C(=O)NCc4ccccc4Cl)cc3C3(CCN(C(C)=O)CC3)C2C)cc1 (stereo in doubt; form 3)	15 nM	28 nM	bioavailability [6]: 1.3%; CLH ([7]; 1.5 h, 1 µM): 20 mL/min/kg; CL ([8]; 0.5 mg/kg): 31.7 mL/min/kg
